SUMO Mot1 rescue – blocks SUMOylation pathway, rescuing yeast Mot1-301 growth | 320,000 compounds, 1% hits | S. cerevisiae Mot1-301 growth rescue, ATP luminescence, 38.5C; percent above DMSO median, 100 means doubled | growth rescue, % at 18.8 µM | AID 2716;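 active = every valid replicate shows activation above 250% relative to neutral control wells; inactive = the rest, any valid replicate at or below 250%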;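 note: OY570 slx delta 5 strain wells were the positive control but not used for scaling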
APOBEC3A inh – blocks human APOBEC3A ssDNA deamination | recombinant A3A, FAM/TAMRA ssDNA deamination fluorescence | P31941 | AID 493011 | 330,000 compounds, 0.41% hits | inhibition, % at 20 µM;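 active = at least 40% inhibition at 20 µM here, with at most 30% in a related deaminase screen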;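 note: plate controls were A3A with DMSO for no effect and wells lacking A3A enzyme for full effect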
Target sequence (P31941 whole entry, looked up): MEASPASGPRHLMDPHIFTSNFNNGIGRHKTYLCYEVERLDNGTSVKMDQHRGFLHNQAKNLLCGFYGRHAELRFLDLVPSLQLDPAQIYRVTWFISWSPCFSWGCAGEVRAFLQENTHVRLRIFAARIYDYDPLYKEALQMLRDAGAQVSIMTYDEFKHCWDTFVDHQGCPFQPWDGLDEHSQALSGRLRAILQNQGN
ASAP1 GAP inh – ASAP1 ArfGAP inhibition; ASAP1-stimulated ARF1 GTP hydrolysis, GDP FP detection; inhibition, % at 16.5 µM; Q9ULH1; 360,000 compounds, 0.19% hits; in the data active = inhibition above about 25%;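 note: 0% = vehicle with enzyme and substrate and 100% = no enzyme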
Target sequence (Q9ULH1 325-724 limits assumed): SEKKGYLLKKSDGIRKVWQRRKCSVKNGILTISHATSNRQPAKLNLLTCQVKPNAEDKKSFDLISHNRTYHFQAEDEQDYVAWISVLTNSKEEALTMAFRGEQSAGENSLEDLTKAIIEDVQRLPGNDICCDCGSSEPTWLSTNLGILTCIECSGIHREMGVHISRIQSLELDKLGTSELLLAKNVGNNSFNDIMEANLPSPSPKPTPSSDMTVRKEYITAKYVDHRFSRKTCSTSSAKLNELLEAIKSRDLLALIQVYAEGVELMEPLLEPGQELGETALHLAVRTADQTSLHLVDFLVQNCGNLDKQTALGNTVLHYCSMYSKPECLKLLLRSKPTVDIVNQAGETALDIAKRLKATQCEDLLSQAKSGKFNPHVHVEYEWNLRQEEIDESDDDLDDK
Statin myotox sup – suppressors of simvastatin-induced myotoxicity in C2C12 myotubes; ATP luminescence, 48 h; scaled: DMSO 0, geranylgeraniol control 100; rescue of ATP level, % at 7.49 µM; 330,000 compounds, 0.78% hits; AID 602340;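 active = mean ATP rescue above about 67%, or every replicate alone reaching that limit, limit read from the data, passing the limit was not always enough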;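 note: myotubes were challenged with 10 µM simvastatin during compound exposure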
ARFGAP1 inh – inhibits rat ARF GTPase activating protein 1. Q62848. Arfgap1-stimulated ARF1 GTP hydrolysis, GDP FP detection. inhibition, % at 16.5 µM. 360,000 compounds, 0.26% hits. AID 651572;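 active = inhibition above a per-plate limit, mean inhibition of low control wells plus 3 SD, cut at about 25% in these data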;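 note: 0% = DMSO wells with enzyme and 100% = wells lacking Arfgap1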
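Material: rat Arfgap1 GAP domain (His6, aa 1-136), purified enzyme. Also added: human ARF1(Δ1-17)-GTP substrate. Compound dosing: 16.5 µM single point, 1.26% DMSO. Timing: enzyme reaction 120 min at 25 °C after 20 min preincubation. Signal: GDP detection by fluorescence polarization. Read-out basis: percent inhibition of GAP-stimulated GDP formation, scaled between DMSO and no-Arfgap1 medians.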
APOBEC3G inh – blocks human APOBEC3G single-stranded DNA deamination; Q9HC16; recombinant A3G, ssDNA deamination FAM/TAMRA fluorescence; inhibition, % at 20 µM; 330,000 compounds, 0.28% hits;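 active = inhibition of at least 40% at 20 µM, with no more than 30% in the related APOBEC3A deaminase screen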;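 note: plate controls were DMSO wells with A3G for no effect and wells lacking A3G enzyme for full effect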
Yeast Mot1 SUMO – inhibits SUMO pathway, affecting Mot1-301 yeast growth; shares compounds with SUMO Mot1 rescue; S. cerevisiae Mot1-301 galactose growth, ATP luminescence, 24 h; -100 = growth of slx-deleted rescue strain; growth activity, percent, % at 42 µM; 2,300 tested, under 10 active; AID 493004;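 active = Signal drops as the depositor expects, and the fitted half-maximal dose is no more than ten times the top valid tested dose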;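 note: more negative values mean stronger growth rescue toward the control strain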
The depositor's hits bear a star; . = no result given; + = active, no number; [ ] = remark or other dose. Sampled rows, rich in hits. Any-hit rate of the full collection: about 2.1%.

SMILES | SUMO Mot1 rescue | APOBEC3A inh | ASAP1 GAP inh | Statin myotox sup | ARFGAP1 inh | APOBEC3G inh | Yeast Mot1 SUMO
Cc1nc2ccc(S(=O)(=O)NC(CC(C)C)C(=O)O)cc2s1 (centres undefined) | + | 1 | 13 | -7 | 0 | -1 | 0
Cc1ccc(NC(=O)CCS(=O)(=O)c2ccc3nc(C)sc3c2)cc1 | 524* | 1 | 8 | 4 | 5 | -1 | 0
C[C@H]1CN([C@@H](C)CO)C(=O)c2ccccc2-c2ccccc2CO[C@@H]1CN(C)C(=O)Nc1ccccc1 | . | . | . | 7 | . | . | .
COC(=O)c1ccccc1NC(NC(=O)c1ccco1)C(=O)c1ccccc1 (centres undefined) | 449* | -2 | -15 | 35 | 2 | -6 | -1
CCOc1ccc(NC(=O)CSc2nnc(Cc3csc(C)n3)o2)cc1 | 777* | -1 | -7 | 6 | -2 | 3 | 0
C=CCSc1nnc2c(n1)[nH]c1c(C)cccc12 | 532* | 3 | 5 | -13 | 1 | -1 | -1
O=C(c1cccnc1)N1CCCC(Nc2ccc(F)cc2)C1 (centres undefined) | 595* | -1 | -1 | -15 | -6 | -4 | 0
C[C@@H]1CN([C@@H](C)CO)C(=O)c2cc(-c3ccc(F)cc3)cnc2O[C@H]1CN(C)C(=O)NC1CCCC1 | . | . | . | 15 | . | . | .
O=C(CN1C(=O)NC2(CCCC2)C1=O)N1CCN(C(=O)c2ccco2)CC1 | 16 | -2 | -2 | 12 | 10 | -9 | .
COC(=O)[C@@H]1[C@@H](CO)[C@@H]2Cn3c(ccc(C4=CCCCC4)c3=O)[C@@H]2N1Cc1ccc2c(c1)OCO2 | . | . | . | 9 | . | . | .
CCNC(=O)N1c2ccc(OCC)cc2C(C)=CC1(C)C | 2 | -3 | -4 | -1 | 7 | -3 | .
COCCn1c(SCc2ccc(Cl)cc2)nc2c1c(=O)[nH]c(=O)n2C | + | 0 | -16 | . | 5 | -4 | 0
Cc1ccc(C(C(=O)NCC2CCCO2)N(Cc2ccccc2F)C(=O)Cn2nnc(-c3cccs3)n2)cc1 (centres undefined) | 371* | 1 | 15 | -7 | 0 | -1 | 0
COc1ccc(NC(=O)c2ccc(COc3ccccc3OC)o2)cc1OC | 476* | -2 | 5 | 1 | 5 | -5 | 0
CCc1ccccc1NC(=O)CSc1nnc(CNC(=O)c2ccco2)n1C | -17 | -1 | -11 | 5 | -4 | -10 | .
C[C@H](CO)N1C[C@H](C)[C@H](CN(C)C(=O)Nc2ccc3c(c2)OCO3)OCc2cn(nn2)CCCC1=O | . | . | . | -3 | . | . | .
CN(C(=O)c1ccc(-c2nn(C)c(=O)c3ccccc23)cc1)C1CCCCC1 | 736* | 0 | 9 | -27 | 4 | -6 | 0
COC(=O)C1C2CC3c4[nH]c5cc(OC)ccc5c4CCN3CC2CC(OC2CCCCO2)C1OC (centres undefined) | . | . | 7 | 5 | 7 | . | .
COC(=O)CCC(=O)NNC(=O)c1cccc(Br)c1 | 24 | -1 | -8 | . | 8 | -5 | .
COc1ccc(/C=N\Nc2ccc([N+](=O)[O-])cc2)c(C(=O)O)c1OC | 455* | 2 | 5 | 23 | -1 | -3 | 0
COc1cc(C2NC(C(=O)O)Cc3c2[nH]c2ccccc32)cc(OC)c1OC (centres undefined) | 0 | 0 | 5 | -12 | 15 | -4 | .
O=C(NC1CCCCCC1)C(=S)N1CCCC1 | -10 | -2 | 5 | . | -7 | -5 | .
COC(=O)c1sccc1NC(=S)N1CCCCC1 | + | -6 | -4 | 0 | -7 | -6 | 0
COC(=O)C1CN(C(=O)C(C)Oc2ccc(F)cc2)c2ccccc2O1 (centres undefined) | 748* | 1 | 17 | 2 | 3 | -4 | 0
Cc1cccc(Oc2ccc(N)cc2)c1 | 86 | -4 | -5 | . | -3 | -8 | .
SMILES | SUMO Mot1 rescue | APOBEC3A inh | ASAP1 GAP inh | Statin myotox sup | ARFGAP1 inh | APOBEC3G inh | Yeast Mot1 SUMO
Oc1ccccc1C=NNc1nc2ccccc2s1 | . | . | -2 | 6 | 16 | . | .
O=C(CSc1nnc(NC(=O)CN2CCOCC2)s1)Nc1ccccc1 | + | -6 | 12 | -2 | -1 | -9 | 0
COc1cccc(-c2csc(N3CCN(C(=O)Nc4ccc(F)cc4)CC3)n2)c1 | -11 | -4 | 5 | 8 | -16 | -4 | .
Cc1ccc2c(C)nc(Nc3nc(CSc4nnc(C)s4)cc(=O)[nH]3)nc2c1 | 28 | 7 | 2 | 16 | 13 | 7 | .
C=C(C)C(O)CC/C(C)=C/Cc1c(O)ccc(C(=O)/C=C/c2ccc(O)cc2)c1O (centres undefined) | . | 0 | 14 | 10 | 21 | -6 | .
COc1ccc(NC(=O)COc2cc(C)cc(C)c2)cc1S(=O)(=O)N1CCCCC1 | 530* | 1 | -2 | 7 | 19 | -6 | 1
COc1ccccc1CNC(=O)C[C@H]1CC[C@@H]2[C@H](COC[C@@H](O)CN2Cc2cccc(-c3ccncc3)c2)O1 | . | . | . | 12 | . | . | .
CN(C)c1oc(-c2ccccc2Cl)nc1S(=O)(=O)c1ccccc1 | 636* | -2 | -2 | 28 | 7 | -5 | 0
COC(=O)[C@@H]1C[C@@H]2CC[C@@H](O)C[C@@H]2N1Cc1ccc(N2CCN(C)CC2)cc1 | 522* | -6 | 1 | 2 | 11 | -10 | 0
O=C(Nc1ccc([N+](=O)[O-])cn1)c1ccc2c(c1)OCO2 | 605* | -3 | 9 | . | 13 | -12 | 2
CCCc1cc(=O)oc2c3c(c4c(c12)OC(C)(C)C=C4)OC(C)C(C)C3O (centres undefined) | 779* | 5 | 6 | 5 | 11 | 4 | 0
Cc1cccc(S(=O)(=O)N2C[C@H](O)COC[C@@H]3O[C@@H](CC(=O)Nc4ccc(-c5ccccc5)cc4)CC[C@H]32)c1 | . | . | . | -43 | . | . | .
Cc1cc(-c2ccccc2)n(-c2ccc(C(=O)NC(C)C)cc2)n1 | 645* | -5 | 10 | 12 | -5 | -8 | 0
O=C(Nc1ccc(Cl)c(Cl)c1)N[C@H]1CC[C@H](CCn2cc(C3CC3)nn2)O[C@H]1CO | . | . | . | 4 | . | . | .
CNC(=O)C[C@@H]1CC[C@@H]2[C@H](COc3ccc(NC(=O)c4ccc(F)c(F)c4)cc3C(=O)N2C)O1 | . | . | . | 2 | . | . | .
C/C=C/c1cnc2c(c1)C(=O)N([C@H](C)CO)C[C@@H](C)[C@H](CN(C)S(=O)(=O)c1cn(C)cn1)O2 | . | . | . | 0 | . | . | .

Source: PubChem BioAssay (several laboratories)
